Reference: ChEMBL document CHEMBL4043172, “Constructing novel dihydrofuran and dihydroisoxazole analogues of isocombretastatin-4 as tubulin polymerization inhibitors through [3+2] reactions” (Bioorg Med Chem, 2017)
pIC50: −log10 of the molar value. Calls of active or inactive are those of the source. No cut-off for these calls is given here.

How the values were obtained:
[1] = system: PC-3; test: Cytotoxicity against human PC3 cells assessed as reduction in cell viability incubated for 48 hrs by SRB assay; assay type: functional, cell-based; details: PC-3, 48 h
Method in brief: (§1)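 SRB colorimetric antiproliferative assay. Cells were grown in RPMI-1640 with 10% heat-inactivated FBS and penicillin/streptomycin at 37 °C and 5% CO2, and compound-exposed for 48 h. IC50 is the concentration causing 50% inhibition of cell viability, given as mean ± SD of three determinations.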

[2] = system: HeLa; test: Cytotoxicity against human HeLa cells assessed as reduction in cell viability incubated for 48 hrs by SRB assay; assay type: functional, cell-based; method in brief: as §1
[3] = system: PC-3; test: Cell cycle arrest in human PC3 cells assessed as accumulation at G0/G1 phase at 1 uM incubated for 24 hrs by propidium iodide staining based FACS assay (reference value: 62.5%); assay type: functional
Method in brief: (§2)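 PC-3 cells in RPMI-1640 with 10% FBS at 37 °C and 5% CO2. Cells were plated at 1.0×10^5 cells/mL and pre-incubated 24 h, then treated. They were collected by centrifugation, fixed in 70% ethanol overnight at 4 °C, resuspended in PBS with RNase A and propidium iodide, and analysed by flow cytometry for phase distribution against untreated control.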

[4] = system: PC-3; test: Cell cycle arrest in human PC3 cells assessed as accumulation at S phase at 1 uM incubated for 24 hrs by propidium iodide staining based FACS assay (reference value: 23.5%); assay type: functional; method in brief: as §2
[5] = system: PC-3; test: Cell cycle arrest in human PC3 cells assessed as accumulation at S phase at 0.5 uM incubated for 24 hrs by propidium iodide staining based FACS assay (reference value: 23.5%); assay type: functional; method in brief: as §2
[6] = (§3) Inhibition of porcine brain tubulin polymerization incubated for 80 mins by fluorescence based spectrophotometry; design: species or system Sus scrofa
Method in brief: (§4)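 Cell-free fluorescence kit assay. Tubulin (10 mg/mL) in buffer 1 with tubulin glycerol buffer and GTP (100 mM stock) was exposed to compound or DMSO for 80 min at 37 °C. Fluorescence (ex 360 nm, em 460 nm) was read each minute. IC50 was derived from five concentrations: 3, 5, 10, 20 and 40 μM.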

[7] = species on record: Sus scrofa; test: as §3; method in brief: as §4
[8] = system: PC-3; test: Cell cycle arrest in human PC3 cells assessed as accumulation at G0/G1 phase at 0.5 uM incubated for 24 hrs by propidium iodide staining based FACS assay (reference value: 62.5%); assay type: functional; method in brief: as §2
[9] = species on record: Homo sapiens; test: Inhibition of tubulin polymerization in human PC3 cells assessed as disruption of microtubule network at 0.02 uM incubated for 48 hrs by immunohistochemistry; assay type: cell-based; details: 1 uM, in the assay text read “at 1 uM” for “at 0.02 uM”
Method in brief: (§5)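 PC-3 cells were treated for 48 h, then fixed with 4% paraformaldehyde for 30 min and permeabilized with 0.1% Triton X-100 at 4 °C in the dark for 30 min. After blocking in PBS with 5% BSA, cells took anti-α-tubulin (1:500) overnight at 4 °C, then TRITC goat anti-rabbit IgG (1:500) for 1 h at RT. Nuclei were DAPI-stained and imaged by fluorescence microscopy at 20×.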

[10] = system: PC-3; test: Cell cycle arrest in human PC3 cells assessed as accumulation at G2/M phase at 0.5 uM incubated for 24 hrs by propidium iodide staining based FACS assay (reference value: 14%); assay type: functional; method in brief: as §2
[11] = species on record: Homo sapiens; test: Inhibition of tubulin polymerization in human PC3 cells assessed as disruption of microtubule network at 1 uM incubated for 48 hrs by immunohistochemistry; assay type: cell-based; method in brief: as §5
[12] = system: PC-3; test: Cell cycle arrest in human PC3 cells assessed as accumulation at G2/M phase at 1 uM incubated for 24 hrs by propidium iodide staining based FACS assay (reference value: 14%); assay type: functional; method in brief: as §2
[13] = species on record: Sus scrofa; test: Inhibition of porcine brain tubulin polymerization at 3 uM incubated for 80 mins by fluorescence based spectrophotometry
Method in brief: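 Fluorescence-based kit assay. Tubulin (10 mg/mL) in buffer 1 with tubulin glycerol buffer and GTP (100 mM stock) was incubated with compound at 3 µM, with DMSO as vehicle control, at 37 °C for 80 min. Polymerization was followed as the fluorescence increase, read every minute at 360 nm excitation and 460 nm emission.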

SMILES	pIC50 [1]	pIC50 [2]	also measured
COc1ccc(C2(c3cc(OC)c(OC)c(OC)c3)CC(C(=O)c3ccccc3)=C(C)O2)cc1O (stereo unspecified)	< 5.00	< 5.00	–
COc1ccc(C2(c3cc(OC)c(OC)c(OC)c3)CC(c3ccc([N+](=O)[O-])cc3)=NO2)cc1O (stereo unspecified)	< 5.00	< 5.00	–
COc1ccc(C2(c3cc(OC)c(OC)c(OC)c3)CC(c3ccc(O)c(O)c3)=NO2)cc1O (stereo unspecified)	5.02	< 5.00	–
COc1ccc([C@@]2(c3cc(OC)c(OC)c(OC)c3)CC3=C(CCCC3=O)O2)cc1O	4.77	< 5.00	–
COc1ccc([C@]2(c3cc(OC)c(OC)c(OC)c3)CC3=C(CCCC3=O)O2)cc1O	4.82	< 5.00	–
COc1ccc(C2(c3cc(OC)c(OC)c(OC)c3)CC(c3ccc(Cl)cc3)=NO2)cc1O (stereo unspecified)	6.33	5.48	Activity [3]: 6.7%; Activity [4]: 8.8%; Activity [5]: 13.3%; pIC50 [6]: 4.51; inhibition [7]: Dose-dependent effect; Activity [8]: 23.2%; inhibition [9]: Active; Activity [10]: 63.5%; inhibition [11]: Active; Activity [12]: 84.5%
COc1ccc(C2(c3cc(OC)c(OC)c(OC)c3)CC(C#N)=C(c3ccc(Cl)cc3)O2)cc1O (stereo unspecified)	6.07	< 5.00	–
C=C(c1ccc(OC)c(O)c1)c1cc(OC)c(OC)c(OC)c1	9.00	7.07	inhibition [13]: Active
COc1ccc(C2(c3cc(OC)c(OC)c(OC)c3)CC(c3ccc(O)cc3)=NO2)cc1O (stereo unspecified)	< 5.00	5.12	–
COc1ccc(C2=NOC(c3ccc(OC)c(O)c3)(c3cc(OC)c(OC)c(OC)c3)C2)cc1 (stereo unspecified)	< 5.00	< 5.00	–
COc1ccc(C2(c3cc(OC)c(OC)c(OC)c3)CC(C#N)=C(c3ccc(F)cc3)O2)cc1O (stereo unspecified)	6.09	5.14	–
COc1ccc(C2(c3cc(OC)c(OC)c(OC)c3)CC(c3cc(OC)c(OC)c(OC)c3Cl)=NO2)cc1O (stereo unspecified)	5.06	< 5.00	–
COc1ccc(C2(c3cc(OC)c(OC)c(OC)c3)CC(c3ccccc3Cl)=NO2)cc1O (stereo unspecified)	6.09	5.49	–
CCCCC1(c2cc(OC)c(OC)c(OC)c2)CC(C#N)=C(c2ccc(Cl)cc2)O1 (stereo unspecified)	< 5.00	< 5.00	–
COc1ccc(C2(c3cc(OC)c(OC)c(OC)c3)CC(c3ccccn3)=NO2)cc1O (stereo unspecified)	< 5.00	< 5.00	–
COc1ccc(C2=C(C#N)CC(c3ccc(OC)c(O)c3)(c3cc(OC)c(OC)c(OC)c3)O2)cc1 (stereo unspecified)	< 5.00	< 5.00	–
COc1ccc(C2(c3cc(OC)c(OC)c(OC)c3)CC(C(=O)C(F)(F)F)=C(C)O2)cc1O (stereo unspecified)	5.02	< 5.00	–
COc1ccc(C2(c3cc(OC)c(OC)c(OC)c3)CC(c3ccc(O)c(OC)c3)=NO2)cc1O (stereo unspecified)	< 5.00	< 5.00	–
COc1ccc(C2(c3cc(OC)c(OC)c(OC)c3)CC(C#N)=C(C(C)(C)C)O2)cc1O (stereo unspecified)	< 5.00	< 5.00	–
CCC(=O)C1=C(CC)OC(c2ccc(OC)c(O)c2)(c2cc(OC)c(OC)c(OC)c2)C1 (stereo unspecified)	5.07	< 5.00	–
